HCV core dimer = HCV core protein dimerization inhibition | hit rate 0.33% among 300,000 | TR-FRET GST/Flag-core106 dimerization, 1536-well | inhibition, % at 5 µM;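 active = inhibition above the mean of all tested compounds plus 3 SD, set per screening campaign, cut at about 45% in these data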
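Assay system – GST-tagged and Flag-tagged HCV core protein residues 1-106 · Quantity – core106 proteins, GST 13.5 nM and Flag 17 nM · Benchmarks – unlabelled core106 and no-GST-core106 wells · Read-out basis – percent inhibition of core106 dimerization signal · Detection – time-resolved FRET, ex 340 nm, em 617 and 671 nm · Schedule – 4 h at 22.5 °C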
GPR7 antag = blocks human GPR7 receptor signaling. hit rate 1.1% among 290,000. GPR7-expressing cells, fluorescence antagonist assay. inhibition, % at 4.4 µM. P48145; in the data active = inhibition above about 16%, passing the limit was not always enough;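 note: cells stimulated with the agonist NPW; 0% = agonist with vehicle and 100% = vehicle without agonist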
Target sequence (P48145 whole entry, looked up): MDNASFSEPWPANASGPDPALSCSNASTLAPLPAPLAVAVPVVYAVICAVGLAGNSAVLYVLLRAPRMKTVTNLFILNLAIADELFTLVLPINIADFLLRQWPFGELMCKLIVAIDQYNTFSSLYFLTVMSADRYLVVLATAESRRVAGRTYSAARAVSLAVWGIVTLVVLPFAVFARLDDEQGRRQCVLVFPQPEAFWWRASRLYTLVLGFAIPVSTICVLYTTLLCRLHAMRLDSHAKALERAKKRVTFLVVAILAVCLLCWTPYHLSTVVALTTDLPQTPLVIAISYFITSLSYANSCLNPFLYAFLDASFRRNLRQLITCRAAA
DNA FID counter = displaces DNA intercalator in HCV helicase counter-screen | DNA fluorescent intercalator displacement, fluorescence | inhibition, % at 7.9 µM | hit rate 0.17% among 290,000 | AID 1845; in the data active = inhibition above about 37%;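 note: 0% = vehicle and 100% = reference compound; higher means more ethidium bromide displaced from hairpin DNA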
GRK2 inh = blocks RNA aptamer binding to human GRK2; bead flow cytometry, FAM-aptamer displacement from GRK2; inhibition of aptamer binding, % at 10 µM; hit rate 0.59% among 330,000; AID 488847;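 active = inhibition of aptamer binding above 40%, roughly 3 SD of noise, on plates passing a quality check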;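 note: median bead fluorescence of bound FAM aptamer so fluorescent compounds give negative values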
HCV NS3 hel inh = inhibitors of Hepatitis C virus NS3 helicase | hit rate 0.56% among 290,000 | inhibition, % at 10.9 µM | NS3 helicase DNA unwinding, Cy5 molecular beacon fluorescence;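 active = inhibition above the mean of all tested compounds plus 3 SD, set per campaign, cut at about 35% in these data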;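 note: 0% = DMSO wells and 100% = thioflavine S control wells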
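assay system = NS3 helicase fragment of HCV | buffer or medium = MOPS pH 6.5, MgCl2, DTT, Tween20, BSA | timing = 60 min unwinding reaction at 25 °C after ATP addition | signal = Cy5 beacon fluorescence read at start and 1 h | read-out basis = % inhibition of unwinding | control set = low DMSO, high thioflavine S at 110 µM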
DAGLB inhibitor = diacylglycerol lipase beta (human) inhibition; Q8NCG7; HEK293T DAGLB membrane lysate, EnzChek fluorogenic substrate; inhibition, % at 5.17 µM; hit rate 0.059% among 340,000; AID 504411; in the data active = inhibition above about 34%;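 note: 0% = enzyme with vehicle and 100% = wells lacking enzyme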
DAGLB confirm = DAGLB (human) inhibition, confirmation screen. hit rate 73% among 190. inhibition, % at 5.17 µM. HEK293T DAGLB membrane lysate, EnzChek fluorogenic substrate. shares compounds with DAGLB inhibitor. AID 504445;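 active = mean inhibition over triplicate wells above a set limit taken from the primary lipase screen, cut at about 34% in these data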;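 note: 0% = DAGLB with DMSO and 100% = wells lacking DAGLB enzyme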
* marks the source's active call; other numbers are inactive results; . = no result shown; ! = not active in a repeat. A selection: hits, their analogues and other compounds. The true share with any hit is near 2.2%.

SMILES	HCV core dimer	GPR7 antag	DNA FID counter	GRK2 inh	HCV NS3 hel inh	DAGLB inhibitor	DAGLB confirm
O=C(N/N=C/c1c[nH]c2ccccc12)c1[nH]c2ccc(Br)cc2c1-c1ccccc1	.	16	-7	.	-10	-5	.
C=CCOc1ccc(C2/C(=C(\O)c3ccc4c(c3)CC(C)O4)C(=O)C(=O)N2CCN2CCOCC2)cc1OCC (centres undefined)	5	4	-59	3	0	-1	.
O=C(NNc1c2ccccc2nc2ccccc12)c1ccc(O)cc1O	-25	-1	3	0	1	39*	53*
N#C/C(=C\c1ccc(O)c(O)c1)C(=O)NCCCc1ccccc1	-15	9	-5	2	10	40*	17
CC(=O)Nc1c(C(=O)O)ccc(C)c1OCc1ccccc1	.	.	.	.	.	-2	.
Cc1ccc(C2C(C#N)=C(N)Oc3cc(N)ccc32)cc1 (centres undefined)	1	-6	-8	5	-6	2	.
COc1cc(/C=C2/C(=O)NN(c3ccc(Cl)c(Cl)c3)C2=O)cc([N+](=O)[O-])c1O	10	-10	24	4	-20	38*	50*
Nc1nc(-c2ccccc2)c(N=Nc2cccc3ccccc23)s1	-13	-17	20	0	-14	61*	66*
Cc1ccc(NC(=O)CC(C)c2ccccc2)cc1S(=O)(=O)N1CCOCC1 (centres undefined)	.	.	.	0	.	0	.
CCCCc1ccc(C2C3=C(CC(C)(C)CC3=O)NC3=C2C(=O)c2ccccc23)cc1 (centres undefined)	25	-7	-2	0	-2	46*	33
CC1(CC(=O)N/N=C/c2cc(Br)c(O)cc2O)OCCO1	-11	-11	0	0	7	4	.
COc1ccc(C(C)(C)NC(=O)C2CCC(=O)N(C3CC3)C2)cc1OC (centres undefined)	-5	4	-4	1	-7	-3	.
CCN(CC)C(=O)C1=C(C)N(Cc2ccc(F)cc2)C(=O)C(CC(=O)NC(c2ccccc2)c2ccccc2)C1 (centres undefined)	.	.	.	.	.	2	.
Cc1[nH]n2c(=O)cc(-c3ccc([N+](=O)[O-])cc3)nc2c1-c1ccccc1	7	4	-22	0	6	48*	42*
Cc1ccc(N(CN2C(=O)C3C4CCC(C4)C3C2=O)C(=O)c2ccco2)cc1 (centres undefined)	0	-12	-23	2	10	2	.
NC(=O)CC(NC(=O)c1ccc(Br)cc1)c1ccc(NCCc2ccc(F)cc2)c([N+](=O)[O-])c1 (centres undefined)	7	.	.	2	.	39*	76*
O=C(N/N=C/c1cc([N+](=O)[O-])ccc1O)c1ccc(COc2ccc3c(c2)CCC3)o1	.	-11	-26	0	-17	2	.
C/C(C/C(C)=C1/SC(=S)NC1=O)=C1\SC(=S)NC1=O	.	-2	-10	.	29	47*	35*
Nc1ccc(C(=O)N2CCN(S(=O)(=O)c3ccc(Cl)s3)CC2)cc1[N+](=O)[O-]	-2	.	.	2	.	4	.
Nc1ccc2c(c1)C(=O)c1cc(Cl)c(Cl)cc1-2	.	.	.	.	.	34*	39*
O=C(NNc1c2ccccc2nc2ccccc12)c1ccccc1O	-36	-1	4	0	1	48*	82*
CCC1(C)NC(=O)N(CC(=O)Nc2cc(C)on2)C1=O (centres undefined)	.	.	.	3	.	-3	.
COc1ccc(/C=N/Nc2ccc(C(F)(F)F)cc2[N+](=O)[O-])cc1O	0	-14	2	0	-8	40*	64*
Cc1cc2nc3s/c(=C/c4ccc(-c5ccccc5C(=O)O)o4)c(=O)n3c2cc1C	4	1	-10	4	-16	-3	.
CN1c2ccc([N+](=O)[O-])cc2N(C)C1(C)c1ccccc1 (centres undefined)	.	-5	2	36	16	37*	33
SMILES	HCV core dimer	GPR7 antag	DNA FID counter	GRK2 inh	HCV NS3 hel inh	DAGLB inhibitor	DAGLB confirm
O=C(O)c1ccccc1NS(=O)(=O)c1ccc(NN=Cc2ccc(F)cc2)c([N+](=O)[O-])c1	.	.	.	0	.	37*	33
Cc1cc(C)cc(NC(=O)CS(=O)(=O)c2cccc3nsnc23)c1	-7	-3	-12	3	-4	2	.
CC(=O)c1ccc(OCc2cc(C(=O)N(C)CCOc3ccc(C)cc3)no2)cc1	-1	3	-48	0	-17	-3	.
CC(C)C(c1nnnn1Cc1ccc(F)cc1)N1CCN(C2CCCC2)CC1 (centres undefined)	-4	-4	9	2	-20	-1	.
Nc1cc([N+](=O)[O-])cc2oc(-c3ccccc3)cc12	-34	16	17	0	-11	37*	37*
Nc1cc2c(cc1[N+](=O)[O-])OCCOCCOCCO2	-4	0	1	1	-2	0	.
Cc1cc(NS(=O)(=O)c2ccc(NC(=O)c3ccccc3F)cc2)no1	.	.	.	4	.	-8	.
CC1=C(O)C(=O)C(c2c(C)cc(C)c(Br)c2C)=C(O)C1=O	.	.	.	.	.	43*	33
COCCCN1C(=O)/C(=C\c2cccs2)C(C(=O)OC)=C1C	-4	-3	-15	1	8	0	.
CC1CC(C)CN(C(=O)c2ccc3c(c2NCCO)C(=O)c2ccccc2C3=O)C1 (centres undefined)	-35	-3	-26	0	-3	44*	63*
CN(C)c1ccc(N=Nc2nc3ccccc3n2C)cc1	-28	14	34	0	-21	36*	59*
Cc1ccc(NS(=O)(=O)c2cc([N+](=O)[O-])ccc2NNC(=S)Nc2cccc(Cl)c2)c(C)c1	13	-12	13	1	22	44*	74*
CC(=O)NS(=O)(=O)c1ccc(NC(=O)c2ccc3c(c2)OCO3)cc1	.	-1	-3	.	15	-1	.
O=C(O)c1ccccc1NS(=O)(=O)c1ccc(N/N=C/c2ccc(O)c(O)c2)c([N+](=O)[O-])c1	.	.	.	.	.	52*	59*
CCOC(=O)/C(C#N)=C/C=C1\C=Cc2ccccc2N1CC	-14	4	-12	0	-2	37*	46*
N=C1C(c2nc3ccccc3s2)=C(O)CN1NC(=O)c1ccccc1[N+](=O)[O-]	15	-10	7	0	8	37*	53*
COc1cc(/C=C2\SC(=O)N(c3ccccc3Cl)C2=O)cc([N+](=O)[O-])c1O	.	-4	-3	.	32	42*	38*
O=C1/C(=C/c2ccc(O)c(O)c2)SC(=S)N1Nc1ccccc1	.	-4	11	.	24	40*	30
